MT1-MMP txn act – MT1-MMP promoter reporter activation – cell-based, luciferase luminescence, primary screen; 86,000 tested, 0.16% active; activation factor at 10 µM; HT1080 MT1-MMP promoter luciferase reporter, overnight; hits give high values;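 active means activation factor of at least 2 for MT1-MMP transcription at 10 µM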
RORA act – activators of orphan receptor RORA, primary screen, cell-based, luminescence | activation, % at 10 µM | 65,000 tested, 1.5% active | CHO-K1 Gal4-RORA LBD luciferase reporter; percent increase over mock-subtracted basal signal;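 active means activation above the mean of all tested compounds plus 3 SD, cut at about 49% in these data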;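 further: 0% = DMSO-treated RORA cells and 100% = added signal equal to DMSO minus mock-transfected cells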
HEK293 NFkB inh – inhibitors of PMA/ionomycin-induced NF-kB reporter, primary screen, antigen receptor NF-kB inhibitor project, cell-based, HEK-293 luciferase reporter, luminescence. 62,000 tested, 0.21% active. HEK-293 NF-kB luciferase reporter. inhibition, % at 3 µM. AID 465, 2006;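 active means inhibition above the mean of all tested compounds plus 3 SD, cut at about 40% in these data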;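 further: 0% = stimulated DMSO wells and 100% = 10 µM reference inhibitor 5653914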
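Timing: 1 h pretreatment, 16 h stimulation, 37 °C; system: HEK-293 cells with stable firefly luciferase reporter driven by four HIV NF-kB elements; doses: 3 µM once, 0.30% DMSO; measured by: luciferase luminescence; control set: DMSO and 10 µM reference inhibitor; repeats: single test; reagent: PMA plus ionomycin mix as NF-kB-activating stimulus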
SF1 activator – activators of human SF-1, primary screen, cell-based, CHO-K1, Gal4-SF-1 LBD, luciferase luminescence; AID 522, 2006; 65,000 tested, 1.9% active; activation, % at 10 µM; Steroidogenic factor 1 (Homo sapiens), Q13285; CHO-K1 Gal4-SF-1 LBD luciferase reporter; % increase over DMSO SF-1-specific signal;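 active means activation above the mean activation of all tested compounds plus 3 SD, cut at about 50% in these data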
Target sequence (Q13285 whole entry, looked up, the tested form may be a part): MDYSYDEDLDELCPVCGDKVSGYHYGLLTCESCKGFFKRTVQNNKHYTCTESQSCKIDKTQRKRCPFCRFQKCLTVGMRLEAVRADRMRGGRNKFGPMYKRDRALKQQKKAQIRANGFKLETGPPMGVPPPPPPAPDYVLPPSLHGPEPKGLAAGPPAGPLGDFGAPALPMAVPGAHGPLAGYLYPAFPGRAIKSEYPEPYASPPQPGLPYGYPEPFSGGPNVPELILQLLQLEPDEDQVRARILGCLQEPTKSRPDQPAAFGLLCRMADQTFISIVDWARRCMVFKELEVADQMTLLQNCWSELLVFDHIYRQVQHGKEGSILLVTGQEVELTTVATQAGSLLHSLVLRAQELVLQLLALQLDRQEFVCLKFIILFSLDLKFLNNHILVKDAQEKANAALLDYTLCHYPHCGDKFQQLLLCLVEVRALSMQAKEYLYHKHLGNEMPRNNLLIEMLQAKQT
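Test system: transient Gal4-SF-1 LBD reporter, CHO-K1; Amount: 4,000 CHO-K1 cells per well; Doses: 10 µM only; Timing: compound exposure 20 h at 37 °C; Signal: luciferase light emission; Read-out basis: percent activation relative to DMSO median and mock-transfected background; Control set: DMSO negative control and −SF1 background wells; Replicates: one test per compound.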
Jurkat viability – cytotoxicity toward Jurkat T cells, primary screen, cytotoxicity control, cell-based, Jurkat E6.1, 60K MLSMR library. Jurkat E6.1 viability, ATP luminescence, 48 h. inhibition, % at 4 µM. 56,000 tested, 1.2% active;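 active means inhibition above the mean inhibition of all tested compounds plus 3 SD, cut at about 28% in these data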
Numbers without * were called inactive; nt = not tested or not shown. An excerpt weighted towards active compounds, which were near 2.9% of everything screened.

SMILES	MT1-MMP txn act	RORA act	HEK293 NFkB inh	SF1 activator	Jurkat viability
Cc1c(C(=O)N2CCCCC2)oc2ccc(S(=O)(=O)N3CC(C)CC(C)C3)cc12 (centres undefined)	1.1	-29	30	-1	32*
COCCn1c(C(=O)N(C)C)cc2c1C[C@H]1CN(C(=O)c3ccccc3)[C@@](Cc3ccc(OC)cc3)(C(=O)OC)[C@@H]21	1.2	nt	nt	nt	nt
Nc1nc(Nc2cccc(F)c2)nc2ccccc12	1	47	-12	67*	nt
CCN(C(=O)c1cc2cc(OC)ccc2oc1=O)c1ccccc1	1.1	0	10	-10	1
CCOC(=O)c1ccccc1NC1c2ccccc2C(=O)N1c1ccc(C)cn1 (centres undefined)	nt	22	-4	62*	-3
COCc1nnc(NC(=O)c2ccc(S(=O)(=O)N(C)C3CCCCC3)cc2)o1	1.3	-14	26	-1	10
COCCCNC(=O)c1cc2c(=O)n(C)c3ccccc3c2n1C	1	60*	2	38	15
CC(C)(C)C(=O)N=C1SC2CS(=O)(=O)CC2N1c1ccc2c(c1)OCO2 (centres undefined)	0.9	-9	7	12	5
COc1cc(OC)cc(-c2nc3ccccc3c(=O)o2)c1	1.2	nt	nt	nt	nt
COc1ccccc1N1CCN(C(=O)CN(c2ccccc2OC)S(=O)(=O)c2ccccc2)CC1	0.9	-12	-1	-6	-3
Cn1c(SCC(=O)N2CCN(c3ccccc3)CC2)nnc1-c1c[nH]c2ccccc12	1	-8	11	-18	21
COC(=O)Nc1ccc(Oc2ccccc2)cc1	1.1	-6	9	4	2
CC(C)C(=O)Nc1ccc(C(=O)NCc2cccnc2)cc1	1.1	5	12	16	82*
O=C(N[C@@H](Cc1ccccc1)C(=O)O)c1cccnc1	1	-21	8	-12	0
Oc1c(CN2CCc3ccccc3C2)cc(Cl)c2cccnc12	nt	-12	10	-29	16
O=C(Nc1ccc2c(c1)OCO2)c1ccc(Br)s1	nt	69*	-39	49	-4
COc1ccc(OC)c(NC(=O)c2cc3sccc3n2C)c1	1.2	-6	16	0	-1
Brc1cccc(-c2nc(-c3ccncc3)no2)c1	1.3	47	0	60*	3
COc1ccc(-c2ncc3ccccn23)cc1	1.2	21	-16	53*	-5
COc1ccc(NS(=O)(=O)c2cccc(C(=O)O)c2)cc1	1	14	14	-12	-2
CC(=O)c1cccc(NC(=O)c2cc3ccccn3n2)c1	1.1	28	-2	30	4
COc1ccc(-c2nc(C3CCCCC3)no2)cc1OC	nt	42	-2	57*	9
COc1cc(C2Nc3ccc4ncccc4c3C3=C2C(=O)CCC3)cc(OC)c1O (centres undefined)	0.8	-11	14	-11	71*
CC(C)NC(=O)[C@@H]1C[C@H]1[C@@H](NC(=O)OCc1ccccc1)c1ccccc1	1.1	nt	nt	nt	nt
CC(C)Sc1nnc(Nc2ccccc2)s1	1.3	44	-22	106*	-3
SMILES	MT1-MMP txn act	RORA act	HEK293 NFkB inh	SF1 activator	Jurkat viability
CCCc1cc(C(=O)NC2CCCCC2)no1	1.4	46	-14	54*	-3
Cc1ccc(CNS(=O)(=O)NCc2ccccc2)cc1	1.1	nt	nt	nt	nt
N=C1C(c2nc3ccccc3s2)=C(O)CN1Cc1ccco1	1.4	36	-23	52*	1
O=C(Nc1ccc(N2CCCC2)cc1)c1cccc(F)c1	0.5	19	-27	-37	69*
c1ccc(-n2ncc3c(NCc4ccco4)ncnc32)cc1	1.5	90*	-8	77*	26
Cc1sc2c(=O)n3c(nc2c1C(=O)NCCCN1CCOCC1)CCCCC3	1.1	9	23	2	-5
CCN1C(=O)c2cccc3c(S(=O)(=O)Nc4ccccn4)ccc1c23	1.6	-23	40*	-23	12
